Only some compounds are listed: those with a hit (about 1.2% of all), similar ones and a draw of the others.
HKDC1 inh = HKDC1 hexokinase inhibitors, primary screen, biochemical, fluorescence, uHTS; Q2TB90; recombinant HKDC1, G6PDH/diaphorase resazurin coupled fluorescence; inhibition, % at 20 µM; 340,000 compounds, 0.16% hits; AID 493160, 2011;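 active = inhibition above about 35% when tested at 20 µM, limit read from the data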
Target sequence (Q2TB90 whole entry, looked up): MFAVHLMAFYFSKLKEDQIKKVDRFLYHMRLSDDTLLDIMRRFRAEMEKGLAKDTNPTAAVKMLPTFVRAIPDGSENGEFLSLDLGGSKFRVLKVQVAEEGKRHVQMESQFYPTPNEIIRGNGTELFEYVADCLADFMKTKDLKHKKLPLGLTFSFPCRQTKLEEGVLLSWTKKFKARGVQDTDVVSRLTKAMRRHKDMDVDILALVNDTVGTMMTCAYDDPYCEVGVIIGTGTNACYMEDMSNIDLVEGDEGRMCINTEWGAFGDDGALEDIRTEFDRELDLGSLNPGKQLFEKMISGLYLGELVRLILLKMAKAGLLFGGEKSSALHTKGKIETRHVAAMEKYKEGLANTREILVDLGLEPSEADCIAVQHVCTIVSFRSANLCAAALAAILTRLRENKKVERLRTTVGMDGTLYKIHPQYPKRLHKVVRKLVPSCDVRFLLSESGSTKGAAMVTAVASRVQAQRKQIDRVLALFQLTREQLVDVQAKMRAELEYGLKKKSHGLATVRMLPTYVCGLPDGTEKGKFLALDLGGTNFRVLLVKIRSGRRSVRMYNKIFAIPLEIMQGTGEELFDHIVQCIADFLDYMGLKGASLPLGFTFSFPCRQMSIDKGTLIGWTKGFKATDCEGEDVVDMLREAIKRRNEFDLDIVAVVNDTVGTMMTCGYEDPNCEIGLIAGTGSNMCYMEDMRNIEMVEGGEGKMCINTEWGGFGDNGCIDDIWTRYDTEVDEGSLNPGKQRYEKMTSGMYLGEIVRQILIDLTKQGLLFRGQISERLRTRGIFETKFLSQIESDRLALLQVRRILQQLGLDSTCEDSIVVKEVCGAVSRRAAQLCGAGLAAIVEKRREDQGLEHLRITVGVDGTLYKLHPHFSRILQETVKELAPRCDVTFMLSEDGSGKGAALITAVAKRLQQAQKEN
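System: Recombinant HKDC1 hexokinase | Amount: HKDC1 at 5 µg/mL | Reagent: Glucose with 1 mM ATP | Doses: Single 20 µM dose | Incubation: Reaction time 90 min, room temperature, protected from light | Signal: Coupled resazurin fluorescence, excitation 525 nm, emission 613 nm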
PfGluPho inh = PfG6PD enzyme inhibitors, primary screen, biochemical, fluorescence intensity, uHTS | glucose-6-phosphate dehydrogenase-6-phosphogluconolactonase (Plasmodium falciparum 3D7) | PfGluPho enzyme, NADPH resazurin-diaphorase fluorescence | inhibition, % at 20 µM | 350,000 compounds, 0.78% hits | AID 504690, 2011;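 active = inhibition reaching at least a set limit at 20 µM in the primary screen, cut at about 59% in these data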
G6PDH counter = L. mesenteroides G6PDH inhibitors, counter-screen for G6PDH-coupled screening assays, biochemical, Leuconostoc mesenteroides enzyme. 200,000 compounds, 0.12% hits. inhibition, % at 5 µM. Purified L. mesenteroides G6PDH, diaphorase/resazurin coupled fluorescence, 45 min. glucose-6-phosphate dehydrogenase [Leuconostoc mesenteroides]; in the data active = inhibition above about 50%
Diaph inh CS = diaphorase inhibitors and chemical oxidizers, primary screen, counter-screen for diaphorase-coupled primary assays, biochemical, uHTS, resorufin fluorescence; inhibition, % at 20 µM; 190,000 compounds, 0.69% hits; diaphorase resazurin-to-resorufin fluorescence, NADH, 16 min; bacterial (C. kluyveri) enzyme, not human; AID 1217, 2008;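 active = primary screen inhibition at 20 µM above a set limit, cut at about 50% in these data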
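Assay system: diaphorase enzyme from Clostridium kluyveri; Input: enzyme working solution with 0.14 U/mL diaphorase; Timing: 16 min at room temperature; Technique: resorufin fluorescence, excitation 544 nm, emission 590 nm; Benchmarks: positive control minus NADH, DMSO neutral control.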
Diaph act CS = compounds boosting diaphorase resazurin reduction – biochemical, uHTS, resorufin fluorescence, counter-screen for diaphorase-coupled primary assays, primary screen; activation factor at 20 µM; Diaphorase/resazurin coupled assay, 16 min; hits give high values; 1 = vehicle wells, 0 = NADH-free wells; 190,000 compounds, 0.005% hits; AID 1229, 2008;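 active = diaphorase activity raised at least twofold by the compound at 20 µM; inactive = activation factor below 2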
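Material: purified diaphorase enzyme from Clostridium kluyveri; Also added: 0.114 mM NADH and 0.1 mM resazurin, final amounts; Doses: single compound dose of 20 µM, 1% DMSO final; Times: 16 min enzyme reaction, ambient temperature; Detection: resorufin fluorescence, excitation 544 nm, emission 590 nm; Measure: increased resorufin signal from activators or reducing compounds.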
PfG6PD confirm = PfG6PD inhibitors, hit retest, confirmation, biochemical, fluorescence intensity, single concentration | shares compounds with PfGluPho inh | recombinant PfGluPho, NADPH-diaphorase-resazurin fluorescence | inhibition, % at 20 µM | 2,400 compounds, 34% hits | AID 504753, 2011;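 active = inhibition of at least 50% at 20 µM in any single replicate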
Diaphorase 10uM = diaphorase inhibitors and chemical oxidizers, confirmation, counter-screen for P. falciparum G6PD inhibitor project, biochemical, fluorescence intensity, 10 µM NADPH. shares compounds with PfGluPho inh. diaphorase-coupled resazurin reduction, NADPH 10 uM. inhibition, % at 20 µM. 820 compounds, 39% hits. AID 504862, 2011;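 active = average inhibition reaching 50% or more with the compound at 20 µM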;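 note: resorufin red fluorescence formed as diaphorase reduces resazurin using NADPH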
Diaphorase 30uM = diaphorase inhibitors and chemical oxidizers, confirmation, counter-screen for P. falciparum G6PD inhibitor project, biochemical, fluorescence intensity, 30 µM NADPH; shares compounds with PfGluPho inh; Diaphorase/resazurin coupled assay, resorufin fluorescence; inhibition, % at 20 µM; 820 compounds, 29% hits; AID 504863, 2011;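 active = inhibition averaging 50% or more, tested at 20 µM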
Large screens that a line does not name were inactive (follow-up assays come after a bar, where shown).

c1ccc(-c2nnc3sc(-c4csc5c4CCCC5)nn23)cc1	PfGluPho inh 73.5 | PfG6PD confirm inactive
O=C1/C(=C/c2cccs2)SC(=S)N1CCC(=O)N1CCCCC1CCO (configuration not stated)	none (no result: G6PDH counter, Diaph inh CS, Diaph act CS)
Cc1cc(C)c(S(=O)(=O)Nc2ccccc2-c2ccccc2)c(C)c1	PfGluPho inh 85.1 | PfG6PD confirm inactive
CCc1cc(-c2nnn(-c3cc(C(C)C)ccc3C)c2CC)ccc1-c1cn(CCc2c[nH]c3ccccc23)nn1	none (no result: HKDC1 inh, G6PDH counter, Diaph inh CS, Diaph act CS)
CCc1cc(N2CCOCC2)cc2c1[nH]c1ccccc12	PfGluPho inh 67.1, Diaph inh CS 52.7 | PfG6PD confirm inactive
Cc1cccc(/C=N\NC(=O)c2sccc2-n2cccc2)c1	PfGluPho inh 71.4 | PfG6PD confirm inactive
CCOc1ccc(-c2nnc(SCc3nnc(-c4ccccc4)o3)n2-c2ccccc2F)cc1	PfGluPho inh 84.6 | PfG6PD confirm inactive
O=C1C=CC(=Nc2ccc3c(c2)Cc2cc(F)ccc2-3)O1	PfGluPho inh 60.9 (no result: G6PDH counter, Diaph inh CS, Diaph act CS) | PfG6PD confirm inactive
COc1ccc(S(=O)(=O)Nc2c(C(=O)O)[nH]c3ccc(OC)cc23)c(OC)c1	PfGluPho inh 66.7 (no result: G6PDH counter, Diaph inh CS, Diaph act CS) | PfG6PD confirm inactive
COc1ccc([N+](=O)[O-])cc1NC(=O)CSCc1cc(C)cc(C)c1	PfGluPho inh 59.3 | PfG6PD confirm inactive
COc1ccccc1OCC(=O)NCC1CCCN(C(=O)c2cccc(C)c2)C1 (configuration not stated)	none (no result: HKDC1 inh, G6PDH counter, Diaph inh CS, Diaph act CS)
COc1ccc(S(=O)(=O)N2CCN(C(=S)Nc3ccc(S(N)(=O)=O)cc3)CC2)cc1	none (no result: G6PDH counter, Diaph inh CS, Diaph act CS)
CN(CC(=O)Nc1ccc(Cl)cc1)CC(=O)N1CCc2ccccc21	none (no result: HKDC1 inh, G6PDH counter, Diaph inh CS, Diaph act CS)
CCC(c1nnc(SCC(=O)NC2CCCCC2)n1Cc1ccccc1)N(C)C (configuration not stated)	none (no result: G6PDH counter, Diaph inh CS, Diaph act CS)
COc1ccc(-c2csc(NC(=O)COC(=O)c3ccco3)n2)cc1	PfGluPho inh 59.9 | PfG6PD confirm inactive
Cc1ccc(S(=O)(=O)N2CCN(C(=O)c3ccc(COc4ccccc4)o3)CC2)cc1	none (no result: G6PDH counter, Diaph inh CS, Diaph act CS)
CC(C)(C)c1ccc(C(=O)N2CCN(C(=O)c3cccs3)CC2)cc1	none (no result: G6PDH counter, Diaph inh CS, Diaph act CS)
O=C1C(c2cc(=O)c3ccccc3[nH]2)=C(O)c2ccccc21	PfGluPho inh 82.9 | PfG6PD confirm 65.2 | Diaphorase 10uM 50.5 | Diaphorase 30uM inactive
C[C@H](CO)N1C[C@H](C)[C@@H](CN(C)C(=O)CN2CCOCC2)Oc2cc(Br)ccc2S1(=O)=O	none (no result: HKDC1 inh, G6PDH counter, Diaph inh CS, Diaph act CS)
COCCNc1c(-c2ccc(OC)cc2)nc2ccc(Cl)cn12	PfGluPho inh 64.8 | PfG6PD confirm inactive
Cc1cccc(NC(=O)CSc2nnc(-c3ccco3)c(-c3ccco3)n2)c1C	PfGluPho inh 61.2 | PfG6PD confirm inactive
O=C(COC(=O)c1c(F)cccc1F)Nc1ccc2[nH]c(=O)[nH]c2c1	none
CN(Cc1c(C(=O)N/N=C/c2ccccc2O)nnn1-c1nonc1N)C1CCCCC1	none (no result: HKDC1 inh, G6PDH counter, Diaph inh CS, Diaph act CS)
CCOC(=O)CNc1c(-c2ccc(OC)cc2)nc2ccc(Cl)cn12	PfGluPho inh 74.2 | PfG6PD confirm inactive
O=C(Cc1ccc(F)cc1)Nc1ccc2[nH]ncc2c1	none (no result: G6PDH counter, Diaph inh CS, Diaph act CS)
COc1ccc2[nH]c3c(C)c4ccncc4c(C)c3c2c1	PfGluPho inh 60.3 (no result: G6PDH counter, Diaph inh CS, Diaph act CS) | PfG6PD confirm inactive
CCCCC(=O)Nc1sc(C(=O)N(CC)CC)c(C)c1C(=O)OC	PfGluPho inh 69.5 | PfG6PD confirm inactive

Screening results deposited in PubChem BioAssay by Sanford-Burnham Center for Chemical Genomics.
